Measured values taken from ChEMBL document CHEMBL1148694, “Calcitriol derivatives with two different side-chains at C-20. Part 4: further chain modifications that alter VDR-dependent monocytic differentiation potency in human leukemia cells” (2007).
Active and inactive are the calls of the source. The calls are words filed in the database; no cut-off is given here.

Assays:
[1] = Induction of differentiation in human HL60-G cells assessed as CD11b expression relative to 1-alpha,25-dihydroxyvitamin D3; format: functional
In short: (§1)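 HL60-G33 cells in RPMI 1640 with 10% bovine calf serum at 37 °C, 5% CO2, given compounds in fresh medium (ethanol vehicle); 1,25D at 0.1, 1 and 10 nM. 1×10^6 cells washed twice in PBS, stained on ice for 45 min with MO1-FITC (CD11b) and MY4-RD1 (CD14), then washed. Flow cytometry with acquisition set on isotype controls.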

HL60-40AF = test: Induction of differentiation in 1-alpha,25-dihydroxyvitamin D3 resistant human HL60-40AF cells; format: functional, cell-based
In short: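 Differentiation-resistant HL60-40AF subclone adapted to grow in 1,25D, cultured in RPMI 1640 with 10% bovine calf serum. Compounds given in fresh medium with ethanol vehicle; 1,25D at 10 and 100 nM. 1×10^6 cells washed in PBS, stained on ice for 45 min with MY4-RD1 (CD14) and MO1-FITC (CD11b). Read by flow cytometry, gated on isotype controls.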

[2] = Induction of differentiation in human HL60-G cells assessed as CD14 expression relative to 1-alpha,25-dihydroxyvitamin D3; format: functional; in short: as §1
[3] = (§2) Induction of CYP24 mRNA expression in human HL60-G cells at 1 nM after 12 hrs relative to 1-alpha,25-dihydroxyvitamin D3; format: functional
In short: (§3)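 HL60-G33 cells exposed to 1 nM compound for 12 h. Total RNA from 5×10^6 cells was DNase-treated, and 1 μg was reverse transcribed with MuLV RT and oligo-d(T). CYP24 transcript measured by SYBR green real-time PCR on a LightCycler with ARP0 as internal control. Values normalized to 1,25D treatment.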

[4] = Induction of differentiation in human HL60-G cells assessed as CD11b expression; format: functional; in short: as §1
[5] = Induction of differentiation in human HL60-G cells assessed as CD14 expression; format: functional; in short: as §1
HL60-G = test: as §2; format: functional; in short: as §3
[6] = Cell cycle arrest in HL60-G cells assessed as accumulation at G1 phase after 48 to 72 hrs; format: functional, cell-based; conditions: Homo sapiens
In short: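 HL60-G33 cells in RPMI 1640 with 10% bovine calf serum, 37 °C, 5% CO2, given compounds in fresh medium (ethanol vehicle) for 48 and 72 h over increasing concentrations. 1×10^6 cells fixed in 75% ethanol at -20 °C overnight, treated with RNase A 100 U/mL at 37 °C for 1 h, stained with propidium iodide 10 μg/mL. Flow cytometry; G1/S ratio.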

| SMILES | Activity [1] | Activity (HL60-40AF) | Activity [2] | Fold change [3] | ED20 [4] | ED20 [5] | Activity (HL60-G) | Activity [6] |
| --- | --- | --- | --- | --- | --- | --- | --- | --- |
| CC(C)(O)CC[C@@H]1C[C@@]1(CC#CC(O)(C(F)(F)F)C(F)(F)F)[C@H]1CCC2/C(=C/C=C3C[C@@H](O)C[C@H](O)C3)CCC[C@@]21C (stereo partly specified) | 1.03 | Active | 1.24 | 2.5 | 1.17 nM | 0.46 nM | – | – |
| CC(C)(O)CCC[C@@]1([C@H]2CCC3/C(=C/C=C4C[C@@H](O)C[C@H](O)C4)CCC[C@@]32C)C[C@H]1CCC(C)(C)O (stereo partly specified) | 0.01 | – | 0.009 | – | 98.75 nM | 66.03 nM | – | – |
| C=C1/C(=C\C=C2/CCC[C@@]3(C)C2CC[C@@H]3[C@]2(CCCC(C)(C)O)C[C@H]2CCC(C)(C)O)C[C@@H](O)C[C@H]1F (stereo partly specified) | <0.002 | – | <0.001 | – | – | >500 nM | – | – |
| C=C1/C(=C\C=C2/CCC[C@@]3(C)C2CC[C@@H]3[C@]2(CCCC(C)(C)O)C[C@H]2CCC(C)(C)O)C[C@@H](O)C[C@@H]1O (stereo partly specified) | 0.06 | – | – | – | 19.75 nM | 9.97 nM | inactive | – |
| C=C1/C(=C\C=C2/CCC[C@@]3(C)C2CC[C@@H]3[C@]2(CC#CC(O)(C(F)(F)F)C(F)(F)F)C[C@H]2CCC(C)(C)O)C[C@@H](O)C[C@@H]1O (stereo partly specified) | 2.31 | Active | 2.38 | 30 | 0.52 nM | 0.24 nM | – | Active |
| C=C1/C(=C\C=C2/CCC[C@@]3(C)C2CC[C@@H]3[C@H](C)CCCC(C)(C)O)C[C@@H](O)C[C@H]1O (stereo partly specified) | – | – | – | – | 1.2 nM | 0.57 nM | – | – |
